{
  "source": "PubChem BioAssay AID977615",
  "about": "(Broad Institute, 2014)",
  "note": "Where “and” joins values, the source holds several entries; their conditions need not be identical. Identical values can stand only once. Calls of active or inactive are those of the source.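 Rule for the calls: active = cell killing with fitted AC50 at or below twice the top valid dose for that sample; inconclusive = flat curve losing 30 to 70% signal, or bad fit; inactive = the rest.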",
  "data": [
    {"test_system": "not listed separately", "test": "HEK293T cell cytotoxicity, dose response, cytotoxicity control, CellTiter-Glo luminescence, dry powder, set 17 (AID 977615)", "conditions": "HEK293T viability, CellTiter-Glo ATP luminescence, 72 h; at 26 µM (top of the series)", "in_short": "(§1)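 Assay system: HEK293T cells. Buffer or medium: DMEM plus 10% FBS. Compound dosing: multi-concentration compound series. Schedule: 24 h attachment, 72 h compound exposure, 37 °C, 5% CO2. Signal: CellTiter-Glo ATP luminescence.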", "values": [
      {"smiles": "C[C@H](O)C#Cc1ccc2c(c1)O[C@H](CN(C)Cc1ccc(-c3ccccc3)cc1)[C@H](C)CN([C@@H](C)CO)S2(=O)=O", "activity change, negative = cytotoxic": "-11.3% (inactive)"},
      {"smiles": "C[C@@H]1CN([C@H](C)CO)S(=O)(=O)c2ccc(C#C[C@@H](C)O)cc2O[C@H]1CN(C)Cc1ccc(-c2ccccc2)cc1", "activity change, negative = cytotoxic": "-10.1% (inactive)"},
      {"smiles": "C[C@@H](O)C#Cc1ccc2c(c1)O[C@@H](CN(C)Cc1ccncc1)[C@@H](C)CN([C@@H](C)CO)S2(=O)=O", "activity change, negative = cytotoxic": "-12% (inactive)"},
      {"smiles": "C[C@@H](O)C#Cc1ccc2c(c1)O[C@@H](CN(C)Cc1cccnc1)[C@@H](C)CN([C@@H](C)CO)S2(=O)=O", "activity change, negative = cytotoxic": "2.11% (inactive)"},
      {"smiles": "CO[C@H]1CN(C)C(=O)c2ccc(NC(=O)c3ccc(F)cc3)cc2OC[C@H](C)N(C(=O)c2ccc(F)cc2)C[C@@H]1C", "activity change, negative = cytotoxic": "1.97% (inactive)"},
      {"smiles": "C[C@@H](O)C#Cc1ccc2c(c1)O[C@@H](CN(C)S(=O)(=O)c1ccc(-c3ccccc3)cc1)[C@@H](C)CN([C@@H](C)CO)S2(=O)=O", "activity change, negative = cytotoxic": "-12.1% (inactive)"},
      {"smiles": "CNC[C@@H]1Oc2cc(Br)ccc2S(=O)(=O)N([C@@H](C)CO)C[C@@H]1C", "activity change, negative = cytotoxic": "-16.1% (inactive)"},
      {"smiles": "C[C@@H]1CN([C@H](C)CO)S(=O)(=O)c2ccc(C#C[C@@H](C)O)cc2O[C@@H]1CN(C)Cc1ccc(-c2ccccc2)cc1", "activity change, negative = cytotoxic": "2.1% (inactive)"},
      {"smiles": "C[C@H]1CN([C@@H](C)CO)S(=O)(=O)c2ccc(Br)cc2O[C@H]1CN(C)Cc1ccc(-c2ccccc2)cc1", "activity change, negative = cytotoxic": "-0.919% (inactive)"},
      {"smiles": "C[C@@H]1CN([C@@H](C)CO)S(=O)(=O)c2ccc(C#C[C@@H](C)O)cc2O[C@@H]1CN(C)Cc1ccc(-c2ccccc2)cc1", "activity change, negative = cytotoxic": "-8.45% (inactive)"}
    ]},
    {"test_system": "HEK293T viability, CellTiter-Glo ATP luminescence, 72 h", "test": "HEK293T cell cytotoxicity, dose response, cytotoxicity control, CellTiter-Glo luminescence, dry powder, set 17 (AID 977615)", "conditions": "not given", "in_short": "as §1", "values": [
      {"smiles": "Cc1cccc(-c2ccc(CN(C)C[C@@H]3Oc4cc(C#C[C@@H](C)O)ccc4S(=O)(=O)N([C@@H](C)CO)C[C@@H]3C)cc2)c1", "AC50": "1530 nM"},
      {"smiles": "COc1ccc(-c2ccc3c(c2)O[C@@H](CN(C)Cc2ccc(-c4ccccc4)cc2)[C@@H](C)CN([C@@H](C)CO)S3(=O)=O)cc1", "AC50": "> 52000 nM (inactive)"},
      {"smiles": "C[C@@H](O)C#Cc1ccc2c(c1)O[C@@H](CN(C)Cc1ccc(-c3ccccc3)cc1)[C@@H](C)CN([C@@H](C)CO)S2(=O)=O", "AC50": "3610 nM and 2940 nM"},
      {"smiles": "C[C@H](O)C#Cc1ccc2c(c1)O[C@@H](CN(C)Cc1ccc(-c3ccccc3)cc1)[C@@H](C)CN([C@@H](C)CO)S2(=O)=O", "AC50": "22000 nM"},
      {"smiles": "Cc1ccccc1-c1ccc(CN(C)C[C@@H]2Oc3cc(C#C[C@@H](C)O)ccc3S(=O)(=O)N([C@@H](C)CO)C[C@@H]2C)cc1", "AC50": "1890 nM"},
      {"smiles": "C[C@@H](O)C#Cc1ccc2c(c1)O[C@@H](CN(C)Cc1ccc(-c3ccccc3Cl)cc1)[C@@H](C)CN([C@@H](C)CO)S2(=O)=O", "AC50": "364 nM"},
      {"smiles": "C[C@H]1CN([C@@H](C)CO)S(=O)(=O)c2ccc(C#CC(C)(C)O)cc2O[C@H]1CN(C)Cc1ccc(-c2ccccc2)cc1", "AC50": "18000 nM"},
      {"smiles": "COc1ccccc1-c1ccc(CN(C)C[C@@H]2Oc3cc(C#C[C@@H](C)O)ccc3S(=O)(=O)N([C@@H](C)CO)C[C@@H]2C)cc1", "AC50": "1350 nM"},
      {"smiles": "C[C@H](CO)N1C[C@H](C)[C@H](CN(C)Cc2ccc(-c3ccccc3)cc2)Oc2cc(C#C[C@@H](C)O)ccc2S1(=O)=O", "AC50": "21700 nM"},
      {"smiles": "C[C@@H](O)C#Cc1ccc2c(c1)O[C@@H](CN(C)Cc1ccc(-c3ccc(Cl)cc3)cc1)[C@@H](C)CN([C@@H](C)CO)S2(=O)=O", "AC50": "1260 nM"},
      {"smiles": "C[C@@H](O)C#Cc1ccc2c(c1)O[C@H](CN(C)Cc1ccc(-c3ccccc3)cc1)[C@@H](C)CN([C@@H](C)CO)S2(=O)=O", "AC50": "25900 nM"},
      {"smiles": "C[C@H](O)C#Cc1ccc2c(c1)O[C@H](CN(C)Cc1ccc(-c3ccccc3)cc1)[C@@H](C)CN([C@@H](C)CO)S2(=O)=O", "AC50": "7120 nM"},
      {"smiles": "C[C@@H](O)C#Cc1ccc2c(c1)O[C@@H](CN(C)Cc1ccc(-c3cccc(Cl)c3)cc1)[C@@H](C)CN([C@@H](C)CO)S2(=O)=O", "AC50": "2080 nM"},
      {"smiles": "COc1ccc(-c2ccc(CN(C)C[C@@H]3Oc4cc(C#C[C@@H](C)O)ccc4S(=O)(=O)N([C@@H](C)CO)C[C@@H]3C)cc2)cc1", "AC50": "1580 nM"},
      {"smiles": "Cc1ccc(-c2ccc(CN(C)C[C@@H]3Oc4cc(C#C[C@@H](C)O)ccc4S(=O)(=O)N([C@@H](C)CO)C[C@@H]3C)cc2)cc1", "AC50": "1540 nM"},
      {"smiles": "C[C@H](O)C#Cc1ccc2c(c1)O[C@@H](CN(C)Cc1ccc(-c3ccccc3)cc1)[C@H](C)CN([C@H](C)CO)S2(=O)=O", "AC50": "26100 nM"},
      {"smiles": "COc1cccc(-c2ccc(CN(C)C[C@@H]3Oc4cc(C#C[C@@H](C)O)ccc4S(=O)(=O)N([C@@H](C)CO)C[C@@H]3C)cc2)c1", "AC50": "884 nM"}
    ]}
  ]
}
